Data as given in paper PMC6136146 (Clinical genitourinary cancer, 2018).
Entries after “also recorded” stand apart in the source; their conditions may differ. Values belong to the compound of their own block, whether it stands above or below them. Numbered stars: 1 amine (or outer) side, 2 acyl side, 3 side chain; on linkers, the order of the positions; unused ones are H or OH. Square brackets hold non-standard residues; d marks the D form. Side chains are listed from the residue outwards. Peptide text beside a SMILES is read from it. * marks the point of attachment. Ethylenediamine = C(CN[*:2])N[*:1]; Hyp = O=C(O)[C@@H]1C[C@@H](O)CN1; Phg = N[C@H](C(=O)O)c1ccccc1; CO = O=C([*:1])[*:2]; Bn = c1ccc(C*)cc1

What was measured:
[1] = Docetaxel pharmacokinetics; type: in vivo, human; settings: docetaxel 75 mg/m2 intravenously, coadministration of SOM230; single-agent docetaxel PK not done
sst1 = settings: extremely high affinity compared to octreotide; cited from earlier work
[2] = test system: patients with metastatic castrate-resistant prostate cancer (mCRPC); experiment: Phase I dose escalation: dose-limiting toxicity, MTD and toxicities; type: in vivo, human
sst2 = settings: extremely high affinity compared to octreotide; cited from earlier work
DU145 cells = settings: cited from earlier work
sst3 = settings: extremely high affinity compared to octreotide; cited from earlier work
sst5 = settings: extremely high affinity compared to octreotide; cited from earlier work
[3] = Pasireotide pharmacokinetics, radioimmunoassay with I-125-pasireotide; type: in vivo, human; settings: intramuscular every 28 days
Outline: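 Competitive radioimmunoassay on patient samples: samples or standards incubated with I-125-pasireotide tracer and antiserum; immune complexes captured on anti-rabbit-coated magnetic beads, unbound fraction washed away, bound radioactivity read in gamma counter. Dosing: long-acting IM injection every 28 days at 40, 60 or 80 mg, with docetaxel 75 mg/m2 IV every 21 days and prednisone 5 mg orally twice daily.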

PC3 cells = settings: cited from earlier work
mCRPC = settings: no different between the 2 arms; cited from earlier work
[4] = 60 mg dose level, 12 patients evaluated, number of patients

Docetaxel clearance compared with the data reported in the literature [1]: 3- to 4 fold higher
Compound: CC(=O)O[C@@]12CO[C@@H]1C[C@H](O)[C@@]1(C)C(=O)[C@H](O)C3=C(C)[C@@H](OC(=O)[C@H](O)[C@@H](NC(=O)OC(C)(C)C)c4ccccc4)C[C@@](O)([C@@H](OC(=O)c4ccccc4)[C@H]21)C3(C)C [Docetaxel]

Compound: NCCCC[C@@H]1NC(=O)[C@@H](Cc2c[nH]c3ccccc23)NC(=O)[C@H](c2ccccc2)NC(=O)[C@@H]2C[C@@H](OC(=O)NCCN)CN2C(=O)[C@H](Cc2ccccc2)NC(=O)[C@H](Cc2ccc(OCc3ccccc3)cc2)NC1=O [Pasireotide] (cyclo([Hyp]([CO-Ethylenediamine])[Phg][dW]KY(Bn)F))
Binding to sst1 (sst1): binds | Dehydration, Grade 1 [2, 4]: 0 n | Dehydration, Grade 2 [2, 4]: 0 n | Dehydration, Grade 3 [2, 4]: 1 n | Dehydration, Grade 4 [2, 4]: 0 n | Diarrhea, Grade 1 [2, 4]: 2 n | Diarrhea, Grade 2 [2, 4]: 1 n | Diarrhea, Grade 3 [2, 4]: 0 n | Diarrhea, Grade 4 [2, 4]: 0 n | Dry Mouth, Grade 1 [2, 4]: 1 n | Dry Mouth, Grade 2 [2, 4]: 0 n | Dry Mouth, Grade 3 [2, 4]: 0 n | Dry Mouth, Grade 4 [2, 4]: 0 n | Electrocardiogram QT Corrected Interval Prolong, Grade 1 [2, 4]: 0 n | Electrocardiogram QT Corrected Interval Prolong, Grade 2 [2, 4]: 1 n | Electrocardiogram QT Corrected Interval Prolong, Grade 3 [2, 4]: 0 n | Electrocardiogram QT Corrected Interval Prolong, Grade 4 [2, 4]: 0 n | Hyperglycemia, Grade 1 [2, 4]: 0 n | Hyperglycemia, Grade 2 [2, 4]: 0 n | Hyperglycemia, Grade 3 [2, 4]: 3 n | Hyperglycemia, Grade 4 [2, 4]: 0 n | Hyperkalemia, Grade 1 [2, 4]: 0 n | Hyperkalemia, Grade 2 [2, 4]: 1 n | Hyperkalemia, Grade 3 [2, 4]: 0 n | Hyperkalemia, Grade 4 [2, 4]: 0 n | Hypertension, Grade 1 [2, 4]: 0 n | Hypertension, Grade 2 [2, 4]: 0 n | Hypertension, Grade 3 [2, 4]: 2 n | Hypertension, Grade 4 [2, 4]: 0 n | Hyponatremia, Grade 1 [2, 4]: 0 n | Hyponatremia, Grade 2 [2, 4]: 0 n | Hyponatremia, Grade 3 [2, 4]: 1 n | Hyponatremia, Grade 4 [2, 4]: 0 n | Hypophosphatemia, Grade 1 [2, 4]: 0 n | Hypophosphatemia, Grade 2 [2, 4]: 0 n | Hypophosphatemia, Grade 3 [2, 4]: 3 n | Hypophosphatemia, Grade 4 [2, 4]: 0 n | Hypotension, Grade 1 [2, 4]: 0 n | Hypotension, Grade 2 [2, 4]: 0 n | Hypotension, Grade 3 [2, 4]: 1 n | Hypotension, Grade 4 [2, 4]: 0 n | Injection Site Reaction, Grade 1 [2, 4]: 1 n | Injection Site Reaction, Grade 2 [2, 4]: 0 n | Injection Site Reaction, Grade 3 [2, 4]: 0 n | Injection Site Reaction, Grade 4 [2, 4]: 0 n | Rash Acneiform, Grade 1 [2, 4]: 1 n | Rash Acneiform, Grade 2 [2, 4]: 0 n | Rash Acneiform, Grade 3 [2, 4]: 0 n | Rash Acneiform, Grade 4 [2, 4]: 0 n | Urinary Frequency, Grade 1 [2, 4]: 1 n | Urinary Frequency, Grade 2 [2, 4]: 0 n | Urinary Frequency, Grade 3 [2, 4]: 0 n | Urinary Frequency, Grade 4 [2, 4]: 0 n | Grade 4 or 5 toxicities ([2]; 60 mg dose, twelve patients evaluated): None of the patients experienced Grade 4 or 5 toxicities | Dose-limiting toxicities observed ([2]; 80-mg dose level of pasireotide): Grade 4 hyperglycemia unresponsive to therapy and Grade 4 neutropenia lasting for > 7 days in 1 patient each; also recorded: One patient had Grade 4 amylase elevation and the other had Grade 3 hyperglycemia requiring hospitalization | Hospitalizations because of hyperglycemia probably or definitely related to SOM230 ([2]; in vivo): Three | Binding to sst2 (sst2): binds | Growth factors in DU145 cells (DU145 cells): decreased transforming growth factor-β and basic fibroblast growth factor | Binding to sst3 (sst3): binds | Binding to sst5 (sst5): binds | Steady state established in most patients [3]: ≤ 57 days | Growth factor secretion in PC3 cells (PC3 cells): reduced secretion of stem cell factor and platelet-derived growth factor

Compound: C[C@]12CC[C@@H]3c4ccc(OC(=O)N(CCCl)CCCl)cc4CC[C@H]3[C@@H]1CC[C@@H]2O [estramustine]
Median OS (mCRPC): 18 months
